Consider eleven compounds from publication PMC2858585 (DNA and cell biology, 2008).

For data set [1], the target named is T1, Recombinant SPEH1 (Strongylocentrotus purpuratus, UniProt B2MWN2). Nature of the data set: Hydrolysis of EETs and EpOMEs analyzed by LC-MS/MS, recombinant SPEH1. Particulars: natural substrates, adjusted for estimated purity. It counts as biochemical.
Data set [2] relates to Recombinant CEEH1. Particulars: natural substrates, ref Harris et al. (2008); cited from earlier work.
Data set [3] has as its system Recombinant CEEH1. Particulars: read-out: Recombinant CEEH1 IC50; PHOME as substrate; ref Harris et al. (2008); cited from earlier work.
Data set [4] concerns the target T1, Recombinant SPEH1. The data set is described as follows: Fluorescent IC50 assay with PHOME as substrate, recombinant SPEH1. It counts as biochemical.
Data set [5] deals with SPEH1. Nature of the data set: Phosphatase assay with AttoPhos, SPEH1. Format: biochemical, Strongylocentrotus purpuratus. Particulars: AttoPhos as substrate.
For data set [6], the system named is SPEH2. Nature of the data set: Phosphatase assay with AttoPhos, SPEH2. It counts as biochemical, Strongylocentrotus purpuratus. Particulars: AttoPhos as substrate.
Data set [7] deals with T1, Recombinant SPEH1. Nature of the data set: Inhibition of recombinant SPEH1, [3H] t-DPPO as substrate. Format: biochemical. Particulars: read-out: Recombinant SPEH1 IC50.
In data set [8] the target is T1, Recombinant SPEH1. Format: biochemical.
In data set [9] the test system is SPEH2. Nature of the data set: Radiometric epoxide hydrolase assay with t-DPPO, recombinant SPEH2. It counts as biochemical, Strongylocentrotus purpuratus. Particulars: t-DPPO as substrate. In short, it runs like this:
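Recombinant enzyme with a C-terminal six-histidine tag, expressed in baculovirus-infected Trichoplusia ni High Five cells (0.1 MOI, 72 h at 28°C). […] The radiometric assay used tritium-labelled t-DPPO as substrate, with enzyme at 0.3 µg/mL, and was terminated at 10 min.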

The test system of data set [10] is Recombinant CEEH1. Particulars: ref Harris et al. (2008), cited from earlier work.
Data set [11] relates to Recombinant human sEH. Particulars: ref Morisseau et al. (2000), cited from earlier work.
Where [12] appears, read: t-DPPO as substrate, recombinant SPEH1.
Setting [13] is: t-DPPO as substrate, recombinant CEEH1.
Setting [14] is: t-DPPO as substrate, recombinant human sEH.

Entries after “also recorded” stand apart in the source; their conditions may differ. Read-outs that look alike come from different tables or passages of the source.

For `CCCCC/C=C\C/C=C\CC1OC1C/C=C\CCCC(=O)O` (stereo not drawn) [8,9-EET], the figures for the Specific activity in data set [1] and in data set [2] were 33 ± 7.2 nmol/min/mg and 45.2 ± 1.00 nmol/min/mg, respectively.

With `CCCCCC=CCC1OC1CCCCCCCC(=O)O` (stereo not drawn) [9,10-EpOME, 9,10-epoxy-12-octadecenoate], the Specific activity in [1] was 4800 ± 210 nmol/min/mg; in data set [2], 137 ± 1.77 nmol/min/mg.

With `CCCCC/C=C\C[C@H]1O[C@H]1C/C=C\C/C=C\CCCC(=O)O` [11,12-EET], the Specific activity in data set [1] is 490 ± 140 nmol/min/mg; in [2] it was 205 ± 15.3 nmol/min/mg.

Take `CCCCCC1OC1C/C=C\C/C=C\C/C=C\CCCC(=O)O` (stereo not drawn) [14,15-EET]: the results for the Specific activity in data set [1] and in data set [2] were 330 ± 64 nmol/min/mg and 615 ± 10.8 nmol/min/mg, respectively.

For the compound `O=C(NC1CCCCC1)NC12CC3CC(CC(C3)C1)C2` [ACU, N-adamantyl-N′-cyclohexylurea], the IC50 in [3] was 2.5 ± 0.12 µM.

For the compound `O=C(O)CCCCCCCCCCCNC(=O)NC12CC3CC(CC(C3)C1)C2` [AUDA, 12-(3-adamantane-1-yl-ureido)-dodecanoic acid], the results for the IC50 in [4] and in data set [3] were 0.16 ± 0.013 µM and 0.027 ± 0.00029 µM, respectively.

As to `O=P(O)(O)Oc1ccc2nc(-c3nc4ccccc4s3)sc2c1` [AttoPhos], the “Phosphatase activity of SPEH1 with AttoPhos” value in [5] is given as “did not display phosphatase activity”. The “Phosphatase activity of SPEH2 with AttoPhos” value in data set [6] was “did not display phosphatase activity”.

Take `CCCCCCCCCCCCNC(=O)NC1CCCCC1` [CDU, N-cyclohexyl-N′-dodecylurea]: the IC50 in data set [3] is 0.16 ± 0.023 µM.

Turning to `CCNC(=O)NC1CCCCC1` [CEU, N-cyclohexyl-N′-ethylurea], the IC50 in data set [7] and in [3] was over 50 µM in each case.

Turning to `O=C(NC1CCCCC1)NC1CCCCC1` [DCU, N,N′-dicyclohexylurea], the IC50 in data set [3] is 41 µM.

As for `c1ccc(CC2OC2c2ccccc2)cc1` (stereo not drawn) [t-DPPO], the Km in [8] (setting [12]) is 35 ± 1.2 µM; in data set [10] (setting [13]), 160 ± 21 µM; in [11] (setting [14]) it was 6.2 ± 0.6 µM. For the same compound, the values for the kcat in data set [8] (setting [12]), in data set [10] (setting [13]) and in [11] (setting [14]) were 44 ± 0.71 s⁻¹, 12 ± 0.5 s⁻¹ and 4.3 ± 0.3 s⁻¹, respectively. The Specific activity in data set [8] (t-DPPO as substrate, recombinant SPEH1, adjusted for estimated purity) was 3100 ± 270 nmol/min/mg; in data set [10] (setting [13]), 3000 ± 230 nmol/min/mg; in [11] (setting [14]) it was 4500 ± 200 nmol/min/mg. In addition, the kcat/Km ratio is recorded as 1.3 in data set [8] (t-DPPO, SPEH1, unit not given); 0.07 in data set [10] (t-DPPO, nematode enzyme, unit not given); 0.7 in data set [11] (t-DPPO, human enzyme, unit not given). For the same compound, the “EH activity of SPEH2 with t-DPPO” value in [9] is listed as “not active; also recorded: did not display activity”.
